From ChEMBL document CHEMBL4251757 (J Med Chem, 2018)

Tests used:
Oxoeicosanoid receptor 1 [1] = biological target: T1, Oxoeicosanoid receptor 1 (Homo sapiens, UniProt Q8TDS5); experiment: Antagonist activity at OXE receptor in human neutrophils assessed as inhibition of 5-oxo-ETE-induced calcium mobilization incubated for 2 mins followed by 5-oxo-ETE addition measured after 1 min by fluorescence assay; format: functional
Procedure, shortened: (§1)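 Human neutrophils were isolated from healthy donors by dextran sedimentation and Ficoll-Paque centrifugation, then loaded with indo-1. Fluorescence was read at 37 °C in a stirred cuvette. Antagonist was added at various concentrations; 2 min later 5-oxo-ETE (10 nM) was added. Digitonin (final 0.1%) followed 1 min later to give maximal fluorescence.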

[2] = Drug metabolism in cynomolgus monkey plasma at 30 mg/kg administered via oral gavage assessed as metabolite (R)-5-(5-Chloro-2-((S)-1-hydroxy-6-phenylhexyl)-1-methyl-1Hindol-3-yl)-3-methyl-5-oxopentanoic acid formation after 4 hrs by chiral-HPLC analysis; format: ADME, organism-based, Macaca fascicularis; settings: in vivo
Procedure, shortened: (§2)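 After oral gavage of racemate at 30 mg/kg, plasma C025 or its metabolite was isolated by RP-HPLC, then run by chiral HPLC on Cellulose-1 at 2 ml/min and 30 °C. Mobile phase was hexane/MeOH/HOAc 97.5:2.5:0.1 for parent and 97:3:0.1 for metabolite. Samples were taken at 4 h and 24 h; n=2 for enantiomer levels.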

[3] = Cmax in cynomolgus monkey plasma at 15 mg/kg administered via oral gavage by RP-HPLC analysis; format: ADME, organism-based, Macaca fascicularis; parameters: dose 15 mg/kg, route oral
[4] = Drug level in cynomolgus monkey plasma treated with 30 mg/kg 5-(5-Chloro-1-methyl-2-(6-phenylhexyl)-1H-indol-3-yl)-3-methyl-5-oxopentanoic Acid administered via oral gavage assessed as compound formation after 12 hrs by RP-HPLC analysis; format: ADME, organism-based, Macaca fascicularis; settings: in vivo
Procedure, shortened: (§3)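 Monkeys received 30 mg/kg by oral gavage in EtOH/20 mM NaHCO3 pH 8.0 vehicle. A plasma extract taken 12 h later was run by RP-HPLC on a C18 column (4 µm, 3.9 x 150 mm) with a 15-min gradient of 70–100% MeOH in H2O, both containing 0.02% HOAc. The tetramethylene analog served as internal standard.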

[5] = Tmax in cynomolgus monkey plasma at 5 mg/kg administered via oral gavage by RP-HPLC analysis; format: ADME, organism-based, Macaca fascicularis
Procedure, shortened: (§4)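 Female cynomolgus monkeys (2.5–3.5 kg). Compound dissolved in EtOH at 75 mg/mL, diluted in 10 volumes of 20 mM NaHCO3 pH 8.0 (9.1% EtOH) and given by oral gavage; 4.4 mL/kg for 30 mg/kg, 2.2 mL/kg for lower doses. Blood drawn into heparin pre-dose and at 0.5, 1, 2, 4, 8, 12, 24 h, sometimes 3 and 7 days. Plasma diluted with 2 volumes MeOH plus internal standard, then RP-HPLC.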

[6] = Half life in cynomolgus monkey plasma at 15 mg/kg administered via oral gavage by RP-HPLC analysis; format: ADME, organism-based, Macaca fascicularis
[7] = Cmax in cynomolgus monkey plasma at 5 mg/kg administered via oral gavage by RP-HPLC analysis; format: ADME, organism-based, Macaca fascicularis; parameters: dose 5 mg/kg, route oral; procedure, shortened: as §4
[8] = Half life in cynomolgus monkey plasma at 1 mg/kg administered via oral gavage by RP-HPLC analysis; format: ADME, organism-based, Macaca fascicularis; procedure, shortened: as §4
[9] = AUC (0 to 24 hrs) in cynomolgus monkey plasma at 1 mg/kg administered via oral gavage by RP-HPLC analysis; format: ADME, organism-based, Macaca fascicularis; parameters: time < 24 hr, dose 1 mg/kg, route oral; procedure, shortened: as §4
[10] = AUC (0 to 24 hrs) in cynomolgus monkey plasma at 30 mg/kg administered via oral gavage by RP-HPLC analysis; format: ADME, organism-based, Macaca fascicularis; parameters: dose 30 mg/kg, time < 24 hr, route oral; procedure, shortened: as §4
[11] = Half life in cynomolgus monkey plasma at 5 mg/kg administered via oral gavage by RP-HPLC analysis; format: ADME, organism-based, Macaca fascicularis; procedure, shortened: as §4
[12] = Tmax in cynomolgus monkey plasma at 15 mg/kg administered via oral gavage by RP-HPLC analysis; format: ADME, organism-based, Macaca fascicularis
[13] = Tmax in cynomolgus monkey plasma at 30 mg/kg administered via oral gavage by RP-HPLC analysis; format: ADME, organism-based, Macaca fascicularis; procedure, shortened: as §4
[14] = Half life in cynomolgus monkey plasma at 10 mg/kg administered via oral gavage by RP-HPLC analysis; format: ADME, organism-based, Macaca fascicularis; procedure, shortened: as §4
[15] = Cmax in cynomolgus monkey plasma at 1 mg/kg administered via oral gavage by RP-HPLC analysis; format: ADME, organism-based, Macaca fascicularis; parameters: dose 1 mg/kg, route oral; procedure, shortened: as §4
[16] = AUC (0 to 24 hrs) in cynomolgus monkey plasma at 2 mg/kg administered via oral gavage by RP-HPLC analysis; format: ADME, organism-based, Macaca fascicularis; parameters: dose 2 mg/kg, time < 24 hr, route oral; procedure, shortened: as §4
[17] = Half life in cynomolgus monkey plasma at 2 mg/kg administered via oral gavage by RP-HPLC analysis; format: ADME, organism-based, Macaca fascicularis; procedure, shortened: as §4
[18] = Tmax in cynomolgus monkey plasma at 1 mg/kg administered via oral gavage by RP-HPLC analysis; format: ADME, organism-based, Macaca fascicularis; procedure, shortened: as §4
[19] = Cmax in cynomolgus monkey plasma at 10 mg/kg administered via oral gavage by RP-HPLC analysis; format: ADME, organism-based, Macaca fascicularis; parameters: dose 10 mg/kg, route oral; procedure, shortened: as §4
[20] = Plasma concentration in cynomolgus monkey at 30 mg/kg administered via oral gavage after 24 hrs by chiral-HPLC analysis; format: ADME, organism-based, Macaca fascicularis; procedure, shortened: as §2
[21] = AUC (0 to 24 hrs) in cynomolgus monkey plasma at 10 mg/kg administered via oral gavage by RP-HPLC analysis; format: ADME, organism-based, Macaca fascicularis; parameters: time < 24 hr, dose 10 mg/kg, route oral; procedure, shortened: as §4
[22] = Cmax in cynomolgus monkey plasma at 2 mg/kg administered via oral gavage by RP-HPLC analysis; format: ADME, organism-based, Macaca fascicularis; parameters: dose 2 mg/kg, route oral; procedure, shortened: as §4
[23] = AUC (0 to 24 hrs) in cynomolgus monkey plasma at 5 mg/kg administered via oral gavage by RP-HPLC analysis; format: ADME, organism-based, Macaca fascicularis; parameters: dose 5 mg/kg, time < 24 hr, route oral; procedure, shortened: as §4
[24] = Plasma concentration in cynomolgus monkey at 30 mg/kg administered via oral gavage after 3 days by RP-HPLC analysis; format: ADME, organism-based, Macaca fascicularis; procedure, shortened: as §4
[25] = Plasma concentration in cynomolgus monkey at 30 mg/kg administered via oral gavage after 7 days by RP-HPLC analysis; format: ADME, organism-based, Macaca fascicularis; procedure, shortened: as §4
[26] = Tmax in cynomolgus monkey plasma at 2 mg/kg administered via oral gavage by RP-HPLC analysis; format: ADME, organism-based, Macaca fascicularis; procedure, shortened: as §4
[27] = AUC (0 to 24 hrs) in cynomolgus monkey plasma at 15 mg/kg administered via oral gavage by RP-HPLC analysis; format: ADME, organism-based, Macaca fascicularis; parameters: time < 24 hr, dose 15 mg/kg, route oral
[28] = Cmax in cynomolgus monkey plasma at 30 mg/kg administered via oral gavage by RP-HPLC analysis; format: ADME, organism-based, Macaca fascicularis; parameters: dose 30 mg/kg, route oral; procedure, shortened: as §4
[29] = Half life in cynomolgus monkey plasma at 30 mg/kg administered via oral gavage by RP-HPLC analysis; format: ADME, organism-based, Macaca fascicularis; procedure, shortened: as §4
[30] = Tmax in cynomolgus monkey plasma at 10 mg/kg administered via oral gavage by RP-HPLC analysis; format: ADME, organism-based, Macaca fascicularis; procedure, shortened: as §4
[31] = Drug metabolism in cynomolgus monkey plasma at 30 mg/kg administered via oral gavage assessed as metabolite (S)-5-(5-Chloro-2-((S)-1-hydroxy-6-phenylhexyl)-1-methyl-1Hindol-3-yl)-3-methyl-5-oxopentanoic acid formation after 24 hrs by chiral-HPLC analysis; format: ADME, organism-based, Macaca fascicularis; settings: in vivo; procedure, shortened: as §2
[32] = Plasma concentration in cynomolgus monkey at 30 mg/kg administered as oral gavage measured after 8 hrs by RP-HPLC analysis; format: ADME, organism-based, Macaca fascicularis; procedure, shortened: as §4
[33] = Plasma concentration in cynomolgus monkey at 30 mg/kg administered as oral gavage measured after 1 hr by RP-HPLC analysis; format: ADME, organism-based, Macaca fascicularis; procedure, shortened: as §4
[34] = Drug metabolism in cynomolgus monkey plasma at 30 mg/kg administered via oral gavage assessed as phenylpentamethylene side chain modification after 12 hrs by RP-HPLC analysis; format: ADME, organism-based, Macaca fascicularis; settings: in vivo; procedure, shortened: as §3
[35] = Drug metabolism in cynomolgus monkey plasma at 30 mg/kg administered via oral gavage assessed as metabolite (S)-5-(5-Chloro-2-((S)-1-hydroxy-6-phenylhexyl)-1-methyl-1Hindol-3-yl)-3-methyl-5-oxopentanoic acid formation after 12 hrs by RP-HPLC analysis; format: ADME, organism-based, Macaca fascicularis; settings: in vivo; procedure, shortened: as §3
Oxoeicosanoid receptor 1 [36] = biological target: T1, Oxoeicosanoid receptor 1; experiment: Antagonist activity at OXE receptor in human neutrophils assessed as inhibition of 5-oxo-ETE-induced calcium mobilization incubated for 2 mins followed by 5-oxo-ETE addition by fluorescence assay; format: functional; procedure, shortened: as §1

T1 sequence (Q8TDS5 whole entry): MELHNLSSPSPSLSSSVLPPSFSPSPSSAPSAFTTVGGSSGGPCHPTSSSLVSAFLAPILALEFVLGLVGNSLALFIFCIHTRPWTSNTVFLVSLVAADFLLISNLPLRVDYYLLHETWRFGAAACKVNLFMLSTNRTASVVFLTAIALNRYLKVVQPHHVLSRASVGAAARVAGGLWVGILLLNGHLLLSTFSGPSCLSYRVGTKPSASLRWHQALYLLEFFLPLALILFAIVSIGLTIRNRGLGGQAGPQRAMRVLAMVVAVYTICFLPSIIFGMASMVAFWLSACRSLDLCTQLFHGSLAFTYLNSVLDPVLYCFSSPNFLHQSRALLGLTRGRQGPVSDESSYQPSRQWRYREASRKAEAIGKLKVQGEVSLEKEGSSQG

C[C@@H](CC(=O)O)CC(=O)c1c([C@@H](O)CCCCCc2ccccc2)n(C)c2ccc(Cl)cc12
IC50 (Oxoeicosanoid receptor 1 [1]): 0.12 µM

C[C@H](CC(=O)O)CC(=O)c1c(CCCCCCc2ccccc2)n(C)c2ccc(Cl)cc12
Drug metabolism [2]: Metabolite_Detected
Cmax [3]: 32 µM
Drug uptake [4]: Active
Tmax [5]: 1.2 h
half-life [6]: 3.4 h
Cmax [7]: 18 µM
half-life [8]: 0.9 h
AUC(0-t) at 24 h [9]: 13 µM·h
AUC(0-t) at 24 h [10]: 684 µM·h
half-life [11]: 1.9 h
Tmax [12]: 0.8 h
Tmax [13]: 1.3 h
half-life [14]: 2.8 h
Cmax [15]: 4.5 µM
AUC(0-t) at 24 h [16]: 26 µM·h
half-life [17]: 1.1 h
Tmax [18]: 0.7 h
Cmax [19]: 35 µM
concentration at 24 h [20]: 1 µM
AUC(0-t) at 24 h [21]: 171 µM·h
Cmax [22]: 7.8 µM
AUC(0-t) at 24 h [23]: 78 µM·h
concentration at 72 h [24]: 0.16 µM
concentration at 168 h [25]: 0.04 µM
Tmax [26]: 0.7 h
AUC(0-t) at 24 h [27]: 169 µM·h
Cmax [28]: 106 µM
half-life [29]: 3.5 h
Tmax [30]: 1.2 h
IC50 (Oxoeicosanoid receptor 1 [1]): 0.00012 µM

CC(CC(=O)O)CC(=O)c1c(C(O)CCCCCc2ccccc2)n(C)c2ccc(Cl)cc12 (centres undefined)
Drug uptake [4]: Active

C[C@@H](CC(=O)O)CC(=O)c1c(CCCCCCc2ccccc2)n(C)c2ccc(Cl)cc12
Cmax [3]: 79 µM
Drug uptake [4]: Active
half-life [6]: 9.3 h
Tmax [12]: 2.5 h
concentration at 24 h [20]: > 20 µM
Drug metabolism [31]: Metabolite_Detected
AUC(0-t) at 24 h [27]: 1080 µM·h

C[C@H](CC(=O)O)CC(=O)c1c([C@H](O)CCCCCc2ccccc2)n(C)c2ccc(Cl)cc12
IC50 (Oxoeicosanoid receptor 1 [1]): 0.26 µM

CC(CC(=O)O)CC(=O)c1c(CCCCCC(F)(F)F)n(C)c2ccc(Cl)cc12 (centres undefined)
IC50 (Oxoeicosanoid receptor 1 [1]): 0.038 µM

C[C@@H](CC(=O)O)CC(=O)c1c([C@H](O)CCCCCc2ccccc2)n(C)c2ccc(Cl)cc12
IC50 (Oxoeicosanoid receptor 1 [1]): 0.75 µM

CC(CC(=O)O)CC(=O)n1c(CCCc2ccccc2)cc2ccc(Cl)cc21 (centres undefined)
IC50 (Oxoeicosanoid receptor 1 [1]): 0.21 µM

CCCCCCc1cc2ccc(Cl)cc2n1C(=O)CC(C)CC(=O)O (racemic)
concentration at 8 h [32]: < 0.5 µM
AUC(0-t) at 24 h [10]: 55 µM·h
concentration at 1 h [33]: > 25 µM
Tmax [13]: 0.9 h
Cmax [28]: 27 µM
half-life [29]: 1.2 h

CC(CC(=O)O)CC(=O)n1c(CCCCCc2ccccc2)cc2ccc(Cl)cc21 (racemic)
AUC(0-t) at 24 h [10]: 294 µM·h
Tmax [13]: 2 h
Drug metabolism [34]: Metabolite_Detected
Cmax [28]: 55 µM
half-life [29]: 3 h
IC50 (Oxoeicosanoid receptor 1 [1]): 0.0021 µM

C[C@H](CC(=O)O)CC(=O)c1c([C@@H](O)CCCCCc2ccccc2)n(C)c2ccc(Cl)cc12
Drug uptake [4]: Active
concentration at 72 h [24]: 1.5 µM
concentration at 168 h [25]: 0.2 µM
IC50 (Oxoeicosanoid receptor 1 [1]): 0.00038 to 0.00069 µM

CC(CC(=O)O)CC(=O)n1c(CCCCCCc2ccccc2)cc2ccc(Cl)cc21 (centres undefined)
IC50 (Oxoeicosanoid receptor 1 [1]): 0.012 µM

CC(CC(=O)O)CC(=O)n1c(CCCCc2ccccc2)cc2ccc(Cl)cc21 (centres undefined)
IC50 (Oxoeicosanoid receptor 1 [1]): 0.018 µM

CC(CC(=O)O)CC(=O)c1c(CCCCCCc2ccccc2)n(C)c2ccc(Cl)cc12 (racemic)
AUC(0-t) at 24 h [10]: 1250 µM·h
Tmax [13]: 2.5 h
Drug metabolism [35]: Metabolite_Detected
Cmax [28]: 108 µM
half-life [29]: 7.4 h
IC50 (Oxoeicosanoid receptor 1 [1]): 0.00028 µM

CCCCCCc1c(C(=O)C[C@H](C)CC(=O)O)c2cc(Cl)ccc2n1C
concentration at 8 h [32]: 1.6 µM
AUC(0-t) at 24 h [10]: 100 µM·h
concentration at 1 h [33]: 36 µM
Tmax [13]: 1 h
Cmax [28]: 36 µM
half-life [29]: 1.6 h

CCCCCCc1c(C(=O)CC(C)CC(=O)O)c2cc(Cl)ccc2n1C (racemic)
AUC(0-t) at 24 h [10]: 198 µM·h
Tmax [13]: 0.6 h
Cmax [28]: 121 µM
half-life [29]: 0.7 h
IC50 (Oxoeicosanoid receptor 1 [1]): 0.017 to 0.026 µM

CCCCC/C=C\C[C@H](O)/C=C/C=C\C=C\C(=O)CCCC(=O)O
IC50 (Oxoeicosanoid receptor 1 [36]): 0.5 µM
